# Published values pooled from the literature.
# Each line is one published result; the experiments were not run side by side.
Compound,tested on,test,system,conditions,endpoint,value
COc1ccc(NC(=O)Nc2cccc(-c3cn(Cc4ccc(Cl)cc4)nn3)c2)cc1,Huh-7,"cell growth or viability, CCK-8",,"50 µM, 48 h",viability,67.1%
Cc1ccc(Nc2cnnc3cc(-c4cnc(N5CCCN(C)CC5)nc4)ccc23)cn1,Trypanosoma cruzi,parasite growth,C2C12,"intracellular, amastigote",EC50,> 10 µM
Cc1ccccc1Cn1cc(-c2cccc(NC(=O)Nc3ccc(F)cc3)c2)nn1,Huh-7,"cell growth or viability, CCK-8",,"50 µM, 48 h",viability,46%
CN1CCN(c2ccc(-c3ccc4nncc(Nc5ncccn5)c4c3)cc2)CC1,Trypanosoma cruzi,parasite growth,C2C12,"intracellular, amastigote",EC50,7.9 µM
O=C(NCc1cn(Cc2ccc(Cl)cc2)nn1)Nc1ccc(Cl)cc1,Huh-7,"cell growth or viability, CCK-8",,"50 µM, 48 h",viability,65.7%
Cc1ccc(C(C)C)c(OC2=C(Cl)C(=O)c3ccccc3C2=O)c1,Alternaria alternata,"microbial growth, broth dilution",,,MIC,12 µg/mL
O=C(Nc1ccc(-c2cn(Cc3ccc(Cl)cc3)nn2)cc1)Nc1ccccc1Br,Huh-7,"cell growth or viability, CCK-8",,"50 µM, 48 h",viability,80.2%
Cc1ccc(Nc2cnnc3ccc(-c4ccc(N5CCCN(C)CC5)cc4)cc23)cn1,Trypanosoma cruzi,parasite growth,C2C12,"intracellular, amastigote",EC50,6.1 µM
COc1ccc(NC(=O)Nc2cccc(-c3cn(Cc4cccc(Cl)c4)nn3)c2)cc1,Huh-7,"cell growth or viability, CCK-8",,"50 µM, 48 h",viability,65.5%
O=C(NCc1cn(Cc2cccc(Cl)c2)nn1)Nc1ccc(Cl)cc1,Huh-7,"cell growth or viability, CCK-8",,"50 µM, 72 h",viability,82.2%
COc1ccc(Nc2cnnc3cc(-c4cnc(N5CCCN(C)CC5)nc4)ccc23)nc1,Trypanosoma cruzi,parasite growth,C2C12,"intracellular, amastigote",EC50,7.5 µM
O=C(NCc1cn(Cc2ccc(Cl)cc2)nn1)Nc1ccccc1Br,Huh-7,"cell growth or viability, CCK-8",,"50 µM, 72 h",viability,65.6%
COc1ccc(NC(=O)Nc2cccc(-c3cn(Cc4ccc(C)cc4)nn3)c2)cc1,Huh-7,"cell growth or viability, CCK-8",,72 h,IC50,19.3 µM
O=C(Nc1ccc(Cl)cc1)Nc1ccc(-c2cn(Cc3ccc(Cl)cc3)nn2)cc1,Huh-7,"cell growth or viability, CCK-8",,"50 µM, 48 h",viability,83.6%
COc1ccc(NC(=O)Nc2ccc(-c3cn(Cc4cccc(Cl)c4)nn3)cc2)cc1,Huh-7,"cell growth or viability, CCK-8",,"50 µM, 72 h",viability,82.5%
COc1ccc(Nc2cnnc3ccc(-c4ccc(N5CCN(C)CC5)cc4)cc23)nc1,Trypanosoma cruzi,parasite growth,C2C12,"intracellular, amastigote",EC50,1.7 µM
COc1ccc(NC(=O)NCc2cn(Cc3ccc(C)cc3)nn2)cc1,Huh-7,"cell growth or viability, CCK-8",,72 h,IC50,> 50 µM
O=C(Nc1ccc(Cl)cc1)Nc1cccc(-c2cn(Cc3ccc(Cl)cc3)nn2)c1,Huh-7,"cell growth or viability, CCK-8",,"50 µM, 72 h",viability,15.6%
COc1ccc(NC(=O)NCc2cn(Cc3ccc(Br)cc3)nn2)cc1,Huh-7,"cell growth or viability, CCK-8",,"50 µM, 72 h",viability,86%
COc1ccc(Nc2cnnc3cc(-c4cnc(N5CCCN(C)CC5)nc4)ccc23)cc1Cl,Trypanosoma cruzi,parasite growth,C2C12,"intracellular, amastigote",EC50,2 µM
O=C(NCc1cn(Cc2ccc(Br)cc2)nn1)Nc1ccccc1Br,Huh-7,"cell growth or viability, CCK-8",,"50 µM, 72 h",viability,72.9%
CN1CCN(c2ccc(-c3ccc4c(Nc5cnccn5)cnnc4c3)cc2)CC1,Trypanosoma cruzi,parasite growth,C2C12,"intracellular, amastigote",EC50,> 10 µM
O=C(Cn1ccnc1[N+](=O)[O-])NCc1ccccc1,Trypanosoma cruzi,parasite growth,,"72 h, epimastigote",IC50,1.57 µg/mL
